Source: PubChem BioAssay (several laboratories)
Rows were chosen to be rich in hits. Some 4.1% of all compounds tested hit in one or more screens of this group.
hERG protect: compounds protecting human hERG from proarrhythmic drug block | Q12809 | CHO-hERG, FluxOR thallium flux, dofetilide IC70 present | activation (rescue from dofetilide block), less the hit threshold, % at 10 µM | 0.51% of 310,000 active | AID 1511;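 active means activation above the mean of controls blocked by dofetilide plus 5 SD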;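 further: thallium influx through hERG after potassium depolarization seen as dye fluorescence rise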
Cl transport mod: modulates chloride dependent transport by human KCC2. 2.2% of 190,000 active. KCC2 cells, thallium flux FluoZin-2 fluorescence. AID 1456. Q9H2X9. B-score of Tl+ flux slope (higher = more flux/activation; lower = inhibition) at 10 µM;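 active means thallium flux slope and its plate-corrected score both differing from the plate sample mean at a set confidence after two filtering rounds, in either direction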;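 further: slope of fluorescence scaled to starting intensity during 10 to 20 s after thallium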
KCNQ1 pot: potentiators or activators of human KCNQ1 potassium channel | P51787 | CHO-K1 KCNQ1, thallium flux FluxOR fluorescence; active compounds read high | B-score at 10 µM | 0.35% of 310,000 active | AID 2648;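 active means fluorescence ratio B-score, a plate-corrected score, at least three library SD, with initial intensity B-score within 5 SD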
Target sequence (P51787 whole entry, looked up): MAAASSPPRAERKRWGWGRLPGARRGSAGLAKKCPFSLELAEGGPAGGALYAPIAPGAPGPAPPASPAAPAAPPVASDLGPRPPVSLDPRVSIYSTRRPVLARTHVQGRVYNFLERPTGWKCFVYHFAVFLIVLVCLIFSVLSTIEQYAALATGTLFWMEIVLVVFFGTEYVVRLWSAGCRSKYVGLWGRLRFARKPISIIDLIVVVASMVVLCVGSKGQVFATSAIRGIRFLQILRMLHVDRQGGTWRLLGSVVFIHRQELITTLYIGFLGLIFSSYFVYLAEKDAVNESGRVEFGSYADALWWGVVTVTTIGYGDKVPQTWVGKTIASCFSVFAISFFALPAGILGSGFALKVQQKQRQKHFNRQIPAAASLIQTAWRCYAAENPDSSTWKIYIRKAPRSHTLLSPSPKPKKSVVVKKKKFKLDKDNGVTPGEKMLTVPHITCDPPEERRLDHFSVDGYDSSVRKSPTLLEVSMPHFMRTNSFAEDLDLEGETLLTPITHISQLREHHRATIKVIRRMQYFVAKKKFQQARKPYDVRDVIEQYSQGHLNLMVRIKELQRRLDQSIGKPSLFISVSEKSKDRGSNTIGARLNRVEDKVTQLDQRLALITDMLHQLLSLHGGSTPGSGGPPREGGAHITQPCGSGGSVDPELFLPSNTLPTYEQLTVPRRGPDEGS
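System: Stable KCNQ1 CHO-K1 line | Incubation: 90 min dye loading and 20 min compound exposure, both at room temperature | Measure: Ratio B score | Medium: Assay buffer for compound exposure, DMSO matched across wells | Compound dosing: Single-concentration screen | Probe or stimulus: K+/Tl+ depolarizing stimulus | Measured by: Kinetic FluxOR fluorescence, 10 s baseline plus 110 s post-stimulus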
KCNK9 inh: inhibitors of human KCNK9 two-pore domain potassium channel; 1.2% of 310,000 active; B-score at 10 µM; HEK293 KCNK9, FluxOR thallium flux fluorescence; active compounds read low; AID 488922; Q9NPC2;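 active means ratio B-score over 3 SD below the library mean, with starting fluorescence within 5 SD of its mean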;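 further: negative B-score means less thallium flux so channel inhibition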
KCNQ1 block: human KCNQ1 channel inhibition. P51787. CHO-K1 KCNQ1, FluxOR thallium flux fluorescence; active compounds read high. B-score at 10 µM. 1.3% of 310,000 active. AID 2642;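 active means compounds whose thallium flux B-score, printed positive for inhibition, exceeds three library SD while starting fluorescence stays within three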;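 further: channel opened by potassium depolarization with thallium stimulus after 20 min compound exposure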
KCNK3 block: human KCNK3 channel inhibition, primary screen. AID 602410. B-score at 10 µM. O14649. CHO-KCNK3 thallium flux, FluxOR fluorescence; active compounds read low. 0.84% of 340,000 active;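 active means B-score under library mean minus 4 SD, starting fluorescence ratio at most library mean plus 5 SD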;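 further: more negative B-score means stronger inhibition of thallium flux through KCNK3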
KCC2 secondary: KCC2 (human) modulation, secondary assay; shares compounds with Cl transport mod; HEK293-KCC2, thallium flux, FluoZin2 fluorescence; active compounds read high; normalised thallium flux (F/F0 slope) at 10 µM; 15% of 3,700 active;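 active means thallium flux slope above the same plate's solvent-only control mean plus 3 SD; inconclusive means the two replicate wells disagree; inactive means no significant difference from solvent-only control wells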
KCC2 bumet counter: thallium flux persisting under bumetanide in KCC2 cells, counter-screen secondary assay; shares compounds with Cl transport mod; HEK293-KCC2 + bumetanide/ouabain, thallium flux FluoZin2; active compounds read high; normalized thallium flux at 10 µM; 49% of 3,700 active; AID 1714;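 active means thallium entry rate above the same plate's blocked-transporter control wells by more than 3 SD; inconclusive means the two repeat wells disagree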;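 further: raw slope of fluorescence over initial fluorescence between 10 and 20 s after thallium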
KCC2 secondary2: confirmation of human KCC2 transport modulators; AID 1715; normalized thallium flux at 10 µM; 23% of 3,700 active; HEK293-KCC2, thallium flux FluoZin2 fluorescence; actives lie on both sides; F/F0 rise rate, 10–20 s post-thallium; shares compounds with Cl transport mod;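 active means thallium flux slope more than 3 SD above or below the plate's solvent-only control mean, mostly below; inconclusive means the two repeat wells disagreed; inactive means no significant shift from solvent-only controls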
HEK293 Tl flux: parental HEK flux effect, counter-screen. shares compounds with Cl transport mod. HEK293 parental cells, thallium flux FluoZin2, ouabain; baseline-ratio fluorescence slope, 10–20 s after thallium. thallium flux rate (normalised fluorescence) at 10 µM. 46% of 3,700 active;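 active means thallium flux rate significantly above the same plate's solvent-only control wells, beyond their mean plus 3 SD; inconclusive means the two replicate wells gave conflicting results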
KCC2 retest ouab: KCC2 (human) modulation, ouabain retest; shares compounds with Cl transport mod; HEK293-KCC2, thallium flux FluoZin2 fluorescence; bidirectional: low = inhibitor, high = activator; raw Tl+ flux slope (below DMSO = inhibition, above = activation) at 10 µM; 48% of 3,700 active; AID 1717;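 active means thallium flux slope beyond 3 SD from same-plate DMSO control mean in most replicates, usually higher, sometimes lower; inconclusive means repeat tests gave conflicting results; inactive means no significant difference from controls in most replicates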;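 further: slope of initial-normalized fluorescence between seconds 10 and 20 after thallium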
HEK293 Tl flux2: parental HEK flux effect, counter-screen 2 | shares compounds with Cl transport mod | 33% of 3,700 active | HEK293 parental, thallium flux FluoZin-2 fluorescence slope | thallium flux slope at 10 µM;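 active means thallium flux slope above the same plate's solvent-control mean plus 3 SD in both duplicate wells; inconclusive means duplicate wells that disagreed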;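 further: run without ouabain in cells lacking the KCC2 cotransporter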
Each line names hits and unclear results; the compound was inactive in the other large screens (follow-up assays come after a bar, where shown).

O=C(Nc1ccncc1)c1ccc(Cl)c(S(=O)(=O)N2CCCCC2)c1	none (no result: Cl transport mod)
Cc1ccc(-c2nn(Cc3ccccc3)cc2/C=C/C(=O)O)cc1C	Cl transport mod -8.09 | KCC2 secondary inactive | KCC2 bumet counter inactive | KCC2 secondary2 0.021 | HEK293 Tl flux inactive | KCC2 retest ouab 0.0111 | HEK293 Tl flux2 inactive
CC(C)CCN1CCN(Cc2ccc(C#CCCO)cc2)CC1CCO (stereo not given)	Cl transport mod 5.31 | KCC2 secondary inactive | KCC2 bumet counter inactive | KCC2 secondary2 inactive | HEK293 Tl flux inactive | KCC2 retest ouab inactive | HEK293 Tl flux2 inactive
NNc1nc2c(Cl)ccc(Cl)c2s1	none
Cc1c(Cl)cccc1NC(=O)N1CCCN(c2nc(-c3ccccc3)ns2)CC1	none (no result: Cl transport mod)
CCC(C)NC(=O)C1CCC(CNS(=O)(=O)c2cccc3nsnc23)CC1 (stereo not given)	none (no result: Cl transport mod)
Cn1c(COc2ccccc2)nnc1SCC(=O)Nc1nnc(C2CC2)s1	none (no result: hERG protect, Cl transport mod, KCNQ1 pot, KCNK9 inh, KCNQ1 block)
Cc1cc(C)n(NC(=S)NC2CCCC2)c(=O)c1C#N	none
O=C(OCn1ncc(Cl)c(Cl)c1=O)c1ccc(F)cc1	Cl transport mod -4.11 (no result: KCNK3 block) | KCC2 secondary inactive | KCC2 bumet counter inconclusive | KCC2 secondary2 0.0256 | HEK293 Tl flux inactive | KCC2 retest ouab inconclusive | HEK293 Tl flux2 inactive
CCCCC(=O)Oc1ccccc1C1SCc2cc(C)c(C)cc2CS1	none
C[C@H](CO)N1C[C@H](C)[C@@H](CN(C)Cc2ccc(Cl)c(Cl)c2)Oc2c(NC(=O)Cc3ccccc3)cccc2C1=O	none (no result: hERG protect, Cl transport mod, KCNQ1 pot, KCNK9 inh, KCNQ1 block)
NCC(O)COCCC12CC3CC(CC(C3)C1)C2 (stereo not given)	none
COC(=O)c1cccc(NC(=O)CSc2nnc(C3CC3)n2C)c1	none (no result: Cl transport mod)
CCCCn1c(N)c(N(CCC(C)C)C(=O)c2[nH]c(C)c(C(=O)OCC)c2C)c(=O)[nH]c1=O	none (no result: Cl transport mod)
O=C(Nc1nnc(-c2ccc3c(c2)CCCC3)o1)c1c(F)cccc1F	Cl transport mod 16 | KCC2 secondary 0.017 | KCC2 bumet counter 0.047 | KCC2 secondary2 inactive | HEK293 Tl flux 0.02 | KCC2 retest ouab 0.035 | HEK293 Tl flux2 0.013
COC(=O)c1sccc1NC(=S)OC	Cl transport mod 4.7 | KCC2 secondary inconclusive | KCC2 bumet counter 0.012 | KCC2 secondary2 inactive | HEK293 Tl flux 0.016 | KCC2 retest ouab inconclusive | HEK293 Tl flux2 0.013
COc1ccc(NC(=O)C2CCCNC2)cc1OCC(C)C (stereo not given)	none
Cc1ccc(C)c(SCC(=O)Nc2nnc(-c3ccccc3)o2)c1	Cl transport mod 16 | KCC2 secondary 0.019 | KCC2 bumet counter 0.057 | KCC2 secondary2 inactive | HEK293 Tl flux 0.038 | KCC2 retest ouab 0.046 | HEK293 Tl flux2 0.014
CCn1c(-c2ccc(C(C)(C)C)cc2)n[nH]c1=S	Cl transport mod 6.8 | KCC2 secondary inconclusive | KCC2 bumet counter 0.03 | KCC2 secondary2 inactive | HEK293 Tl flux inconclusive | KCC2 retest ouab 0.032 | HEK293 Tl flux2 inconclusive
CCn1c(=O)cc(OCC(=O)N2CCN(c3cccc(C(F)(F)F)c3)CC2)c2ccccc21	none | KCC2 secondary inactive | KCC2 bumet counter inactive | KCC2 secondary2 inactive | HEK293 Tl flux inactive | KCC2 retest ouab inconclusive | HEK293 Tl flux2 inactive
S=c1[nH]nc(-c2ccc(Cl)cc2)n1/N=C/c1cccs1	Cl transport mod 22.5 | KCC2 secondary inactive | KCC2 bumet counter 0.025 | KCC2 secondary2 0.0423 | HEK293 Tl flux 0.0305 | KCC2 retest ouab 0.0415 | HEK293 Tl flux2 0.0239
CN(c1ccc(OCc2nnc(-c3ccccc3)o2)cc1)S(=O)(=O)c1ccccc1	Cl transport mod -4.17 | KCC2 secondary inactive | KCC2 bumet counter inconclusive | KCC2 secondary2 inactive | HEK293 Tl flux 0.00573 | KCC2 retest ouab inactive | HEK293 Tl flux2 inactive
NS(=O)(=O)c1ccc(NC(=O)NC2CCCCC2)cc1	Cl transport mod 3.21 | KCC2 secondary inactive | KCC2 bumet counter inactive | KCC2 secondary2 inactive | HEK293 Tl flux inactive | KCC2 retest ouab inactive | HEK293 Tl flux2 inactive
COc1ccc(NC(=O)C2(S(=O)(=O)c3ccc(C)cc3)CC2)cc1OC	none (no result: Cl transport mod)
S=C(Nc1ccc(Cl)cc1Cl)NC1CCN(Cc2ccccc2)CC1	Cl transport mod -3.75 | KCC2 secondary inactive | KCC2 bumet counter inconclusive | KCC2 secondary2 inactive | HEK293 Tl flux inactive | KCC2 retest ouab 0.021 | HEK293 Tl flux2 inconclusive
CN(CCO)c1cc(Sc2nc3ccccc3s2)c2nonc2c1[N+](=O)[O-]	none (no result: Cl transport mod) | KCC2 secondary inactive | KCC2 bumet counter 0.015 | KCC2 secondary2 inactive | HEK293 Tl flux 0.014 | KCC2 retest ouab inconclusive | HEK293 Tl flux2 0.017
Nc1nc(=S)ss1	none (no result: hERG protect, Cl transport mod, KCNQ1 pot, KCNK9 inh, KCNQ1 block)
Cc1cc(C)cc(NC(=O)C(NCC2CCCO2)c2ccccc2)c1 (stereo not given)	none
O=C(O)CC/C(=C\c1ccccc1[N+](=O)[O-])c1nc2ccccc2s1	Cl transport mod -4.1 | KCC2 secondary inactive | KCC2 bumet counter inactive | KCC2 secondary2 inconclusive | HEK293 Tl flux inactive | KCC2 retest ouab 0.012 | HEK293 Tl flux2 inactive
O=C(CN1C(=O)NC2(CCCC2)C1=O)Nc1nc(-c2ccc(F)cc2)cs1	Cl transport mod -6.59 | KCC2 secondary inactive | KCC2 bumet counter inactive | KCC2 secondary2 0.0273 | HEK293 Tl flux inactive | KCC2 retest ouab 0.0136 | HEK293 Tl flux2 inactive
